Test results from ChEMBL document CHEMBL1166000, “Maximizing chemical diversity of fungal metabolites: biogenetically related Heptaketides of the endolichenic fungus Corynespora sp. (1)” (J Nat Prod, 2010).
Activity calls are given as the source filed them. The rule behind the calls is not given here.

Test system: PC-3M
Test: Inhibition of human PC3M cell migration at 5 uM by wound-healing assay
Assay type: functional, cell-based

| SMILES | inhibition |
| --- | --- |
| COc1cc(O)c2c(c1)[C@H](O)C1C[C@](C)(O)OCC1C2=O (stereo partly drawn) | inactive |
| COc1cc(O)cc2c1C(=O)C1=C(C[C@](C)(O)OC1)C2=O | inactive |
| COc1cc(OC)c2c(c1)[C@H](O)C1C[C@](C)(O)OCC1C2=O (stereo partly drawn) | inactive |
| COc1cc(OC)c2c(c1O)C(=O)C1=C(CO[C@@](C)(O)C1)C2=O | inactive |
| COc1cc(OC)c2c(c1)C(=O)c1cc(C)ncc1C2=O | inactive |
| COc1cc(OC)c2c(c1)C(=O)C1=C(C2=O)C(OC)OC(C)=C1 (stereo not drawn) | inactive |
| COc1cc2c(c(OC)c1O)C(=O)C1=C(C[C@](C)(O)OC1)C2=O | inactive |
| COc1cc(OC)c2c(c1O)C(=O)c1cc(C)ncc1C2=O | inactive |
| COc1cc(OC)c2c(c1)C(=O)C1=C(CO[C@@](C)(O)C1)C2=O | inactive |

Test system: PC-3M
Test: Inhibition of cell proliferation in human PC3M cells at 5 uM after 40 hrs by MTT assay
Assay type: functional, cell-based
In short: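 Antiproliferative (cytotoxicity) screen by the MTT method, with each compound tested at a single concentration of 5 µM.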

| SMILES | inhibition |
| --- | --- |
| COc1cc(O)c2c(c1)[C@H](O)C1C[C@](C)(O)OCC1C2=O (stereo partly drawn) | inactive |
| COc1cc(O)cc2c1C(=O)C1=C(C[C@](C)(O)OC1)C2=O | inactive |
| COc1cc(OC)c2c(c1)[C@H](O)C1C[C@](C)(O)OCC1C2=O (stereo partly drawn) | inactive |
| COc1cc(OC)c2c(c1O)C(=O)C1=C(CO[C@@](C)(O)C1)C2=O | inactive |
| COc1cc(OC)c2c(c1)C(=O)c1cc(C)ncc1C2=O | inactive |
| COc1cc(OC)c2c(c1)C(=O)C1=C(C2=O)C(OC)OC(C)=C1 (stereo not drawn) | inactive |
| COc1cc2c(c(OC)c1O)C(=O)C1=C(C[C@](C)(O)OC1)C2=O | inactive |
| COc1cc(OC)c2c(c1O)C(=O)c1cc(C)ncc1C2=O | inactive |
| COc1cc(OC)c2c(c1)C(=O)C1=C(CO[C@@](C)(O)C1)C2=O | inactive |
